Assay results published in ChEMBL document CHEMBL1165966, “ppGpp analogues inhibit synthetase activity of Rel proteins from Gram-negative and Gram-positive bacteria” (Bioorg Med Chem, 2010).
Residue numbers refer to the chain shown, from its start. Calls of active or inactive are those of the source. The calls are words filed in the database; no cut-off is given here.

Tests used:
[1] = target: T1, GTP pyrophosphokinase (Escherichia coli K-12) (UniProt P0AG20); test: Inhibition of synthetic activity of Escherichia coli RelA assessed as inhibition of (p)ppGpp accumulation at 5 to 10 mM after 60 mins
T1 sequence (whole entry): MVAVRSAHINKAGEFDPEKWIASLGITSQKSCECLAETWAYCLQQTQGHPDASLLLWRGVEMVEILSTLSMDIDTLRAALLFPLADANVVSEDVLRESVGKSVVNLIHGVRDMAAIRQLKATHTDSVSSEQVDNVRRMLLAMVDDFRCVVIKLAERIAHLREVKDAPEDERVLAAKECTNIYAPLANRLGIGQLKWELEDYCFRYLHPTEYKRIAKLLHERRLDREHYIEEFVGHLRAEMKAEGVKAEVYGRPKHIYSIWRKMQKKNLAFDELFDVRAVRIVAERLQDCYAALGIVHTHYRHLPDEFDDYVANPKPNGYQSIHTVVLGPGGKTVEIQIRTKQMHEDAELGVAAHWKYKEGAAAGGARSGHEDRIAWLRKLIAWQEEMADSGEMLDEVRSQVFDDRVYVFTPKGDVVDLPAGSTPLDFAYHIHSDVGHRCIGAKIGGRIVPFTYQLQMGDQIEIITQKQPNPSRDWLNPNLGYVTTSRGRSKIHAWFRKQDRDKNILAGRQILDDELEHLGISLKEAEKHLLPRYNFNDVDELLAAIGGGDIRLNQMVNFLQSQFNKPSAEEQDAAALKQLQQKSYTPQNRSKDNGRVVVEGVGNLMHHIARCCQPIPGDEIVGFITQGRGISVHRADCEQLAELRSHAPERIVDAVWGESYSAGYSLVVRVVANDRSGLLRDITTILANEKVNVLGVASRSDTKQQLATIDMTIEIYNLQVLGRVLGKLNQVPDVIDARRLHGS

[2] = target: T2, Bifunctional (p)ppGpp synthase/hydrolase RelA (Streptococcus dysgalactiae subsp. equisimilis) (UniProt Q54089); test: Inhibition of synthetic activity of Streptococcus equisimilis RelA assessed as inhibition of (p)ppGpp accumulation at 5 to 10 mM after 5 mins
T2 sequence (whole entry): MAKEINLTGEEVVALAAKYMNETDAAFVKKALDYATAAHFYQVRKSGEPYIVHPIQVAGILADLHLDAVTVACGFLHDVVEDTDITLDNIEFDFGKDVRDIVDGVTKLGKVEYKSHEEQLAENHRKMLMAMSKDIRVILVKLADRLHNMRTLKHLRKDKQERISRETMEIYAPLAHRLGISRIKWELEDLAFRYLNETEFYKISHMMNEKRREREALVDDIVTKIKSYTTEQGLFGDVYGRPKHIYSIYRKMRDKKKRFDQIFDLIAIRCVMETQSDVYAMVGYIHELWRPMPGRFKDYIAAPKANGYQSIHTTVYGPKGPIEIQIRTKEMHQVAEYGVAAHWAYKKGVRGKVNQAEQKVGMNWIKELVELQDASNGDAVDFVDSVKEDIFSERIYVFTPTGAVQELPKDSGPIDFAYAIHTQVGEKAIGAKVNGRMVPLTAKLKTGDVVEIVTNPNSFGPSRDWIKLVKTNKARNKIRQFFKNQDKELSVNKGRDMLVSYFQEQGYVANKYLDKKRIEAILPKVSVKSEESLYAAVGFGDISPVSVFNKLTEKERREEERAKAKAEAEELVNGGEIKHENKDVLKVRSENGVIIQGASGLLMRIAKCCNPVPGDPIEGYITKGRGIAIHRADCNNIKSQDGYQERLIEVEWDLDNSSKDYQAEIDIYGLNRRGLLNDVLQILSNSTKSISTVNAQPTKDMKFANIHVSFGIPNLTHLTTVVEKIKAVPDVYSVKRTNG

[3] = target: T1, GTP pyrophosphokinase (Escherichia coli K-12); test: Inhibition of synthetic activity of Escherichia coli RelA assessed as inhibition of (p)ppGpp accumulation at > 1 mM after 60 mins
[4] = target: T1, GTP pyrophosphokinase (Escherichia coli K-12); test: Inhibition of Escherichia coli RelA catalytic site at 5 mM in presence of increasing concentration of GTP
Method in brief: (§1)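 The buffer was Tris–HCl pH 7.4 with DTT, MgCl2, KCl and (NH4)2SO4. Analogue was held at 5 mM while GTP or ATP was raised. Reactions ran 60 min at room temperature, were stopped with formic acid, and (p)ppGpp accumulation was the read-out.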

[5] = target: T2, Bifunctional (p)ppGpp synthase/hydrolase RelA (Streptococcus dysgalactiae subsp. equisimilis); test: Inhibition of Streptococcus equisimilis RelA catalytic site at 5 mM in presence of increasing concentration of GTP
[6] = target: T1, GTP pyrophosphokinase (Escherichia coli K-12); test: Inhibition of synthetic activity of Escherichia coli RelA assessed as inhibition of (p)ppGpp accumulation at 0.1 to 0.5 mM after 60 mins
[7] = target: T1, GTP pyrophosphokinase (Escherichia coli K-12); test: Inhibition of Escherichia coli RelA dissociation from ribosome assessed as increase in bound protein at 1 to 10 mM after 4 hrs by chemiluminescence assay relative to control
Method in brief: (§2)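 Ribosomes were isolated through a 40% sucrose cushion from E. coli grown in LB at 37 °C. RelA plus ribosomes and analogue at 1–10 mM were centrifuged 4 h at 32,000 rpm, 4 °C, and split into soluble and ribosomal fractions. Ribosomal fractions were run on 12% SDS-PAGE, blotted to PVDF and probed with anti-His antibody (1:10,000).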

[8] = test system: Escherichia coli; test: Inhibition of synthetic activity of Escherichia coli RelA C638F mutant at 1 to 10 mM
Method in brief: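 Analogue was added at 1, 5 or 10 mM in duplicate lanes. The buffer was Tris–HCl pH 7.4 containing DTT, MgCl2, KCl and (NH4)2SO4. Reactions ran at room temperature and were stopped with formic acid.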

[9] = target: T2, Bifunctional (p)ppGpp synthase/hydrolase RelA (Streptococcus dysgalactiae subsp. equisimilis); test: Inhibition of synthetic activity of Streptococcus equisimilis RelA assessed as inhibition of (p)ppGpp accumulation at 0.5 mM after 5 mins
[10] = target: T2, Bifunctional (p)ppGpp synthase/hydrolase RelA (Streptococcus dysgalactiae subsp. equisimilis); test: Inhibition of Streptococcus equisimilis RelA catalytic site at 5 mM in presence of increasing concentration of ATP
[11] = target: T1, GTP pyrophosphokinase (Escherichia coli K-12); test: Inhibition of Escherichia coli RelA catalytic site at 5 mM in presence of increasing concentration of ATP
Method in brief: as §1

[12] = test system: T3, GTP pyrophosphokinase (Escherichia coli K-12), P0AG20 [G251E]; test: Inhibition of Escherichia coli RelA G251E mutant dissociation from ribosome at 1 to 10 mM after 4 hrs by chemiluminescence assay
T3 sequence (whole entry): T1 sequence (whole entry) with G251E
Method in brief: as §2

[13] = target: T1, GTP pyrophosphokinase (Escherichia coli K-12); test: Inhibition of Escherichia coli RelA dissociation from L11 mutated ribosome assessed as increase in bound protein at 1 to 10 mM after 4 hrs by chemiluminescence assay relative to control
Method in brief: as §2

| Compound | inhibition [1] | inhibition [2] | other results |
| --- | --- | --- | --- |
| Nc1nc2c(ncn2[C@@H]2O[C@H](COP(=O)(O)CP(=O)(O)O)[C@@H](O)[C@H]2O)c(=O)[nH]1 | Active | Active | – |
| CC(C)C(=O)Nc1nc2c(ncn2[C@@H]2O[C@H](COP(=O)(O)CP(=O)(O)O)[C@@H](OP(=O)(O)CP(=O)(O)O)[C@H]2O[Si](C)(C)C(C)(C)C)c(=O)[nH]1 | Active | Active | – |
| Nc1nc2c(ncn2[C@@H]2O[C@H](COP(=O)(O)CP(=O)(O)O)[C@@H](OP(=O)(O)CP(=O)(O)O)[C@H]2O)c(=O)[nH]1 | Active | Active | – |
| CC1(C)O[C@@H]2[C@H](O1)[C@@H](COP(=O)(O)CP(=O)(O)O)O[C@H]2n1cnc2c(=O)[nH]c(N)nc21 | Active | Active | – |
| Nc1nc2c(ncn2[C@H]2C[C@H](OP(=O)(O)CP(=O)(O)O)[C@@H](CO)O2)c(=O)[nH]1 | Active | Active | – |
| CC(C)C(=O)Nc1nc2c(ncn2[C@@H]2O[C@H](COP(=O)(O)CP(=O)(O)O)[C@@H](OP(=O)(O)CP(=O)(O)O)[C@H]2O)c(=O)[nH]1 | Active | Active | – |
| Nc1nc2c(ncn2[C@H]2C[C@H](OP(=O)(O)CP(=O)(O)O)[C@@H](COP(=O)(O)CP(=O)(O)O)O2)c(=O)[nH]1 | Active | Active | inhibition [3]: > 50%; inhibition [4]: inactive; inhibition [5]: inactive; inhibition [6]: inactive; fold change (FC) [7]: 3; inhibition [8]: Active; inhibition [9]: > 50%; inhibition [10]: Active; inhibition [11]: Active; inhibition [12]: inactive; inhibition [13]: inactive |
